Experimental data from different studies.
Each line is one published result; the experiments were not run side by side.
Target: Mitogen-activated protein kinase 12 (MAPK12, Homo sapiens, UniProt P53778)
One construct used (P53778 1-367): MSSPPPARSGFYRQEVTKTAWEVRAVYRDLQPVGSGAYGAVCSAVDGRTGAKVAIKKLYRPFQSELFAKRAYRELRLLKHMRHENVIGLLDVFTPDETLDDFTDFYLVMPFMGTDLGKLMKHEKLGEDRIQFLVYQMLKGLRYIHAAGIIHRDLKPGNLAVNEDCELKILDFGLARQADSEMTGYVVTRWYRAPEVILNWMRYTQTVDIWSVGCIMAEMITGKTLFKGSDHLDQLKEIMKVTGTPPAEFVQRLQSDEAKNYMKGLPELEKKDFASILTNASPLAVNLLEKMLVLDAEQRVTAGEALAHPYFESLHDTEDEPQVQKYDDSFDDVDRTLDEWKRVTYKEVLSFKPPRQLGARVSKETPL

Structure (SMILES) | effect on | mode | technique | concentration | measurement | result
COc1cc2ncnc(Nc3ccc(Oc4ccccc4)c(C)c3C)c2cc1OC | enzyme activity | inhibitor |  | 1 µM | inhibition | 2%
Cc1cnc(NC2CCOCC2)nc1-n1cnc(C(=O)NC(CN)c2cc(F)cc(Cl)c2)c1 (stereo not shown) | enzyme activity | inhibitor | radiometric | 1 µM | remaining activity | 48%
CNC(=O)c1cc(Oc2ccc(NC(=O)Nc3ccc(Cl)c(C(F)(F)F)c3)cc2)ccn1 | cell-free assay |  |  | 0.5 µM | remaining signal | 94.2%
Nc1ncnc2occ(-c3ccc(NC(=O)Nc4cc(C(F)(F)F)ccc4F)cc3)c12 | cell-free assay | inhibitor |  | 20 µM | remaining signal | 0.5%
Nc1c(C(=O)NCc2ccc(C(=O)NCCCC3CCCCC3)cc2)cnn1-c1ccccc1 | cell-free assay |  | competition with immobilised ligand | 0.1 µM | remaining binding | 100%
N#CCCc1ccc2c(c1)-c1[nH]c3ccc([N+](=O)[O-])cc3c1CC(=O)N2 | cell-free assay |  |  | 0.5 µM | remaining signal | 98.9%
Cc1ccc(C(=O)Nc2ccc(CN3CCN(C)CC3)c(C(F)(F)F)c2)cc1C#Cc1cnc2cccnn12 | enzyme activity | inhibitor |  | 23.5 nM | remaining activity | 70%
Cc1sc(C(=O)NC2COC2)cc1-n1cc(NC(=O)Nc2c(F)cccc2Cl)cn1 | enzyme activity | inhibitor |  | 10 µM | remaining activity | 90.5%
CCOc1cc(-c2nncn2C)ccc1Nc1ncc2cc(C)nc(NCC(C)(C)C)c2n1 | enzyme activity | inhibitor | FRET | 1 µM | inhibition | < 15%
CCOC(=O)c1cc2cc(-c3cc(C(=O)NCc4ccc(C(=O)O)cc4)nn3C)ccc2[nH]1 | cell-free assay |  | competition with immobilised ligand | 0.1 µM | remaining binding | 77%
CC(C)(C)c1nc(-c2cccc(NS(=O)(=O)c3c(F)cccc3F)c2F)c(-c2ccnc(N)n2)s1 | enzyme activity | inhibitor | radiometric | 1 µM | remaining activity | 102%
CCN(CC)CCNC(=O)c1c(C)[nH]c(/C=C2\C(=O)Nc3ccc(F)cc32)c1C | enzyme activity | inhibitor |  | 0.3 µM | inhibition | -10%
Oc1cccc(-c2nc(N3CCOCC3)c3oc4ncccc4c3n2)c1 | enzyme activity | inhibitor |  | 10 µM | remaining activity | 76%
C[C@H](c1ccc(F)cc1)N(Cc1cccc(C(=O)O)c1)C(=O)c1cnc2ccccc2c1 | cell-free assay |  | competition with immobilised ligand | 1 µM | remaining binding | 65%
COc1cc(/C=C/C(=O)CC(=O)/C=C/c2ccc(O)c(OC)c2)ccc1O | enzyme activity | inhibitor |  | 1 µM | activity vs control | 101%
Oc1ccc(-c2nc(-c3ccncc3)c(-c3ccc(F)cc3)[nH]2)cc1 | cell-free assay |  |  | 0.5 µM | remaining signal | 102%
CNC(=O)Nc1ccc2c(c1)CC[C@@]21OC(=O)N(CC(=O)N(Cc2ccc(F)cc2)[C@@H](C)C(F)(F)F)C1=O | cell-free assay |  | competition with immobilised ligand | 1 µM | remaining binding | 63%
COc1cc(Nc2cnc(C#N)c(O[C@H](C)CN(C)C)n2)ncc1-c1cnn(C)c1 | enzyme activity | inhibitor | radiometric | 1 µM | remaining activity | 89%
CC1CCCN1c1nccc(-c2cnn3ncccc23)n1 (stereo not shown) | binding |  |  | 1 µM | remaining binding | 90%
CC(=O)C1=C(C)N(c2cccc(C(F)(F)F)c2)C(=O)N[C@@H]1c1ccc(C#N)nc1 | cell-free assay |  | competition with immobilised ligand | 1 µM | remaining binding | 77.4%
Cc1ccc(Nc2nccc(N(C)c3ccc4c(C)n(C)nc4c3)n2)cc1S(N)(=O)=O | enzyme activity | inhibitor |  | 10 µM | inhibition | -5%
CCN(CC)c1ccc(C2=NNC(=O)CC2C)cc1[N+](=O)[O-] (stereo not shown) | enzyme activity | inhibitor |  | 10 µM | remaining activity | 104%
CCS(=O)(=O)c1cc2cc(C[C@](O)(CC(C)(C)c3ccc(F)cc3C(N)=O)C(F)(F)F)[nH]c2cn1 | cell-free assay |  | competition with immobilised ligand | 1 µM | remaining binding | 100%
Nc1nc(NC2CCCCC2)sc1C(=O)c1ccccc1 | enzyme activity | inhibitor |  | 10 µM | remaining activity | 71%
NS(=O)(=O)c1cc(NC(=O)Cc2ccccc2)ccc1Oc1cccc(Cl)c1 | cell-free assay |  | competition with immobilised ligand | 1 µM | remaining binding | 100%
Cc1ccc(NC(=O)c2ccc(C)c(C(F)(F)F)c2)cc1C#Cc1nn(C2CCC(O)CC2)c2ncnc(N)c12 (stereo not shown) | cell-free assay |  |  | 10 µM | remaining signal | 68%
CN1CCN(c2cnc3c(C4CCN(C(=O)c5ccc(OC(F)(F)F)cc5N)CC4)ncnc3c2)CC1 | cell-free assay |  | competition with immobilised ligand | 1 µM | remaining binding | 83%
CCCOc1ccc(OC)c(F)c1C(=O)c1ccc(C(=O)N[C@@H]2CNC[C@H]2NC(=O)c2ccc3[nH]ncc3c2)cc1 | enzyme activity | inhibitor |  | 10 µM | remaining activity | 97%
